Test results taken from ChEMBL document CHEMBL4385668, “Synthesis and in vitro anticancer activity of new gemcitabine-nucleoside analogue dimers containing methyltriazole or ester-methyltriazole linker” (Bioorg Med Chem Lett, 2019).

Key:
[1] = Drug level in human HeLa cells treated with 1-(3'-Deoxythymidin-3'-yl)-4-[methyloxycarbonyl-(2'-deoxy-2',2'-difluorocytidin-4N-yl)]-1H-1,2,3-triazole assessed as compound release incubated for 12 hrs by HPLC/MS method; format: ADME, cell-based
In short: (§1)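 HeLa cells were incubated with the dimer at 37 °C for 12 h. Cell lysate was analysed by HPLC/MS for released gemcitabine, the deamination product dFdU and the thymidine-triazole fragment. A separately synthesized sample of the thymidine-triazole fragment was used as the reference.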

[2] = Selectivity index, ratio of IC50 for cytotoxicity in human NHDF cells to IC50 for cytotoxicity in human HepG2 cells
In short: (§2)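 Selectivity index is the IC50 in normal HDF fibroblasts divided by the IC50 in the given cancer line.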

[3] = Selectivity index, ratio of IC50 for cytotoxicity in human NHDF cells to IC50 for cytotoxicity in human HeLa cells; in short: as §2
[4] = system: U-87 MG; assay: Cytotoxicity in human U87 cells assessed as reduction in cell viability incubated for 72 hrs by SRB assay; format: functional, cell-based, U-87MG ATCC
In short: (§3)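 SRB assay of cell viability in human cancer lines (HeLa, KB, A549, U87, HepG2) and normal dermal fibroblasts (HDF). IC50 values are […] of three independent experiments.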

[5] = Selectivity index, ratio of IC50 for cytotoxicity in human NHDF cells to IC50 for cytotoxicity in human KB cells; in short: as §2
[6] = Selectivity index, ratio of IC50 for cytotoxicity in human NHDF cells to IC50 for cytotoxicity in human A549 cells; in short: as §2
[7] = system: KB; assay: Cytotoxicity in human KB cells assessed as reduction in cell viability incubated for 72 hrs by SRB assay; format: functional, cell-based; in short: as §3
[8] = system: NHDF; assay: Cytotoxicity in human NHDF cells assessed as reduction in cell viability incubated for 72 hrs by SRB assay; format: cell-based; in short: as §3
[9] = system: HeLa; assay: Cytotoxicity in human HeLa cells assessed as reduction in cell viability incubated for 72 hrs by SRB assay; format: functional, cell-based; in short: as §3
[10] = Selectivity index, ratio of IC50 for cytotoxicity in human NHDF cells to IC50 for cytotoxicity in human U87 cells; in short: as §2
[11] = system: HepG2; assay: Cytotoxicity in human HepG2 cells assessed as reduction in cell viability incubated for 72 hrs by SRB assay; format: functional, cell-based; settings: HepG2, 72 h; in short: as §3
[12] = system: A549; assay: Cytotoxicity in human A549 cells assessed as reduction in cell viability incubated for 72 hrs by SRB assay; format: functional, cell-based; settings: A549, 72 h; in short: as §3
[13] = Drug metabolism in human HeLa cells assessed as gemcitabine release incubated for 12 hrs by HPLC/MS method; format: ADME, cell-based; in short: as §1
[14] = Drug metabolism in human HeLa cells assessed as 2',2'-difluoro-2'-deoxyuridine release incubated for 12 hrs by HPLC/MS method; format: ADME, cell-based; in short: as §1

Row | Structure (SMILES) | Drug uptake [1] | Ratio IC50 [2] | Ratio IC50 [3] | IC50 [4] | Ratio IC50 [5] | Ratio IC50 [6] | IC50 [7] | IC50 [8] | IC50 [9] | Ratio IC50 [10] | IC50 [11] | IC50 [12] | Drug metabolism [13] | Drug metabolism [14]
1 | Cc1cn([C@H]2C[C@H](n3cc(CO)nn3)[C@@H](CO)O2)c(=O)[nH]c1=O | Active | – | – | – | – | – | – | – | – | – | – | – | – | –
2 | CC(C)(C)OC(=O)O[C@H]1C[C@H](n2cc(F)c(=O)[nH]c2=O)O[C@@H]1Cn1cc(CNc2ccn([C@@H]3O[C@H](CO)[C@@H](O)C3(F)F)c(=O)n2)nn1 | – | 2.41 | 2.94 | 4.73 µM | 2.97 | 2.35 | 4.62 µM | 13.7 µM | 4.68 µM | 2.91 | 5.71 µM | 5.86 µM | – | –
3 | O=c1[nH]c(=O)n([C@H]2C[C@H](O)[C@@H](Cn3cc(CNc4ccn([C@@H]5O[C@H](CO)[C@@H](O)C5(F)F)c(=O)n4)nn3)O2)cc1F | – | – | – | 80.3 µM | – | – | 81.5 µM | 106 µM | 78.9 µM | – | 78.9 µM | 79.3 µM | – | –
4 | Nc1ccn([C@@H]2O[C@H](Cn3cc(COC(=O)Nc4ccn([C@@H]5O[C@H](CO)[C@@H](O)C5(F)F)c(=O)n4)nn3)[C@@H](O)C2(F)F)c(=O)n1 | – | – | – | 12.6 µM | – | – | 11.3 µM | 15.8 µM | 12.4 µM | – | 10.8 µM | 11.4 µM | – | –
5 | O=C(Nc1ccn([C@@H]2O[C@H](CO)[C@@H](O)C2(F)F)c(=O)n1)OCc1cn(C[C@H]2O[C@@H](n3ccc(NC(=O)OCc4ccccc4)nc3=O)C(F)(F)[C@@H]2O)nn1 | – | 3.67 | 4.1 | 2.14 µM | 4.04 | 3.85 | 2.01 µM | 8.12 µM | 1.98 µM | 3.79 | 2.21 µM | 2.11 µM | – | –
6 | Cc1cn([C@H]2C[C@H](O)[C@@H](Cn3cc(CNc4ccn([C@@H]5O[C@H](CO)[C@@H](O)C5(F)F)c(=O)n4)nn3)O2)c(=O)[nH]c1=O | – | – | – | 128 µM | – | – | 131 µM | 152 µM | 129 µM | – | 130 µM | 126 µM | – | –
7 | Cc1cn([C@H]2C[C@H](O)[C@@H](Cn3cc(COC(=O)Nc4ccn([C@@H]5O[C@H](CO)[C@@H](O)C5(F)F)c(=O)n4)nn3)O2)c(=O)[nH]c1=O | – | – | – | 13.5 µM | – | – | 13.1 µM | 16.9 µM | 13.5 µM | – | 14.6 µM | 13.4 µM | – | –
8 | Cc1cn([C@H]2C[C@H](OC(=O)OC(C)(C)C)[C@@H](Cn3cc(CNc4ccn([C@@H]5O[C@H](CO)[C@@H](O)C5(F)F)c(=O)n4)nn3)O2)c(=O)[nH]c1=O | – | – | – | 6.97 µM | – | – | 7.07 µM | 14.2 µM | 6.3 µM | – | 6.34 µM | 6.07 µM | – | –
9 | Cc1cn([C@H]2C[C@H](OC(=O)OC(C)(C)C)[C@@H](Cn3cc(COC(=O)Nc4ccn([C@@H]5O[C@H](CO)[C@@H](O)C5(F)F)c(=O)n4)nn3)O2)c(=O)[nH]c1=O | – | – | – | 9.68 µM | – | – | 10.7 µM | 15 µM | 9.65 µM | – | 11.1 µM | 8.5 µM | – | –
10 | O=C(Nc1ccn([C@@H]2O[C@H](Cn3cc(CNc4ccn([C@@H]5O[C@H](CO)[C@@H](O)C5(F)F)c(=O)n4)nn3)[C@@H](O)C2(F)F)c(=O)n1)OCc1ccccc1 | – | 2.18 | 2.39 | 4.45 µM | 2.44 | 2.34 | 4.14 µM | 10.1 µM | 4.23 µM | 2.27 | 4.64 µM | 4.31 µM | – | –
11 | O=C(Nc1ccn([C@@H]2O[C@H](Cn3cc(CNc4ccn([C@@H]5O[C@H](CO)[C@@H](O)C5(F)F)c(=O)n4)nn3)[C@@H](OC(=O)c3ccccc3)C2(F)F)c(=O)n1)c1ccccc1 | – | – | – | 5.5 µM | – | – | 5.34 µM | 14.2 µM | 5.41 µM | – | 5.82 µM | 6.01 µM | – | –
12 | CC(C)(C)OC(=O)O[C@@H]1[C@@H](Cn2cc(CNc3ccn([C@@H]4O[C@H](CO)[C@@H](O)C4(F)F)c(=O)n3)nn2)O[C@@H](n2ccc(NC(=O)OCc3ccccc3)nc2=O)C1(F)F | – | 2.07 | 2.6 | 3.81 µM | 2.63 | 2.51 | 3.09 µM | 8.12 µM | 3.12 µM | 2.13 | 3.93 µM | 3.24 µM | – | –
13 | CC(C)(C)OC(=O)O[C@@H]1[C@@H](Cn2cc(COC(=O)Nc3ccn([C@@H]4O[C@H](CO)[C@@H](O)C4(F)F)c(=O)n3)nn2)O[C@@H](n2ccc(NC(=O)OCc3ccccc3)nc2=O)C1(F)F | – | 4.64 | 4.83 | 1.09 µM | 4.94 | 5.65 | 0.95 µM | 4.69 µM | 0.97 µM | 4.3 | 1.01 µM | 0.83 µM | – | –
14 | O=C(Nc1ccn([C@@H]2O[C@H](CO)[C@@H](O)C2(F)F)c(=O)n1)OCc1cn(C[C@H]2O[C@@H](n3cc(F)c(=O)[nH]c3=O)C[C@@H]2O)nn1 | – | – | – | 7.56 µM | – | – | 6.52 µM | 10.2 µM | 6.7 µM | – | 7.66 µM | 8.01 µM | – | –
15 | CC(C)(C)OC(=O)O[C@@H]1[C@@H](Cn2cc(COC(=O)Nc3ccn([C@@H]4O[C@H](CO)[C@@H](O)C4(F)F)c(=O)n3)nn2)O[C@@H](n2ccc(N)nc2=O)C1(F)F | – | 3.77 | 4.38 | 2.21 µM | 4.16 | 4.06 | 2.12 µM | 8.81 µM | 2.01 µM | 3.99 | 2.34 µM | 2.17 µM | – | –
16 | Nc1ccn([C@@H]2O[C@H](Cn3cc(CNc4ccn([C@@H]5O[C@H](CO)[C@@H](O)C5(F)F)c(=O)n4)nn3)[C@@H](O)C2(F)F)c(=O)n1 | – | – | – | 16.5 µM | – | – | 15.9 µM | 29.3 µM | 16.2 µM | – | 15.1 µM | 16.1 µM | – | –
17 | Cc1cn([C@H]2C[C@H](n3cc(CNc4ccn([C@@H]5O[C@H](CO)[C@@H](O)C5(F)F)c(=O)n4)nn3)[C@@H](CO)O2)c(=O)[nH]c1=O | – | – | – | 10.8 µM | – | – | 12.2 µM | 17.8 µM | 10.9 µM | – | 12.2 µM | 10.6 µM | Metabolite_Detected | Metabolite_Notdetected
18 | O=C(Nc1ccn([C@@H]2O[C@H](CO)[C@@H](O)C2(F)F)c(=O)n1)OCc1cn(C[C@H]2O[C@@H](n3ccc(NC(=O)c4ccccc4)nc3=O)C(F)(F)[C@@H]2OC(=O)c2ccccc2)nn1 | – | 2.6 | 2.83 | 3.41 µM | 2.91 | 2.75 | 3.13 µM | 9.12 µM | 3.22 µM | 2.67 | 3.51 µM | 3.32 µM | – | –
19 | CC(C)(C)OC(=O)O[C@@H]1[C@@H](Cn2cc(CNc3ccn([C@@H]4O[C@H](CO)[C@@H](O)C4(F)F)c(=O)n3)nn2)O[C@@H](n2ccc(N)nc2=O)C1(F)F | – | 2.1 | 2.65 | 4.54 µM | 2.67 | 2.58 | 4.09 µM | 10.9 µM | 4.11 µM | 2.4 | 5.19 µM | 4.23 µM | – | –
20 | Nc1ccn([C@@H]2O[C@H](CO)[C@@H](O)[C@@H]2O)c(=O)n1 [CYTARABINE] | – | 1.75 | 1.41 | 2.88 µM | 1.23 | 1.44 | – | 4.99 µM | – | 1.73 | – | 3.47 µM | – | –
21 | O=c1[nH]c(=O)n([C@H]2C[C@H](O)[C@@H](CO)O2)cc1F [FLOXURIDINE] | – | 1.47 | 2.01 | 6.14 µM | 1.5 | 2.21 | – | 13.1 µM | – | 2.13 | – | 5.91 µM | – | –
22 | Nc1ccn([C@@H]2O[C@H](CO)[C@@H](O)C2(F)F)c(=O)n1 [GEMCITABINE] | Active | 3.97 | 2.07 | 5.21 µM | 2.37 | 3.85 | 8.21 µM | 19.4 µM | 9.42 µM | 3.73 | 4.9 µM | 5.05 µM | – | –
23 | Cc1cn([C@H]2C[C@H](N=[N+]=[N-])[C@@H](CO)O2)c(=O)[nH]c1=O [ZIDOVUDINE] | – | 1.11 | 1.34 | 11.9 µM | 1.48 | 1.22 | 9.77 µM | 14.4 µM | 10.8 µM | 1.21 | 13 µM | 11.9 µM | – | –
